{"data": "Published values of several laboratories", "target": "Mitogen-activated protein kinase kinase kinase kinase 2 (MAP4K2, Homo sapiens, UniProt Q12851)", "Sequence (Q12851 1-820, as in one of the studies)": "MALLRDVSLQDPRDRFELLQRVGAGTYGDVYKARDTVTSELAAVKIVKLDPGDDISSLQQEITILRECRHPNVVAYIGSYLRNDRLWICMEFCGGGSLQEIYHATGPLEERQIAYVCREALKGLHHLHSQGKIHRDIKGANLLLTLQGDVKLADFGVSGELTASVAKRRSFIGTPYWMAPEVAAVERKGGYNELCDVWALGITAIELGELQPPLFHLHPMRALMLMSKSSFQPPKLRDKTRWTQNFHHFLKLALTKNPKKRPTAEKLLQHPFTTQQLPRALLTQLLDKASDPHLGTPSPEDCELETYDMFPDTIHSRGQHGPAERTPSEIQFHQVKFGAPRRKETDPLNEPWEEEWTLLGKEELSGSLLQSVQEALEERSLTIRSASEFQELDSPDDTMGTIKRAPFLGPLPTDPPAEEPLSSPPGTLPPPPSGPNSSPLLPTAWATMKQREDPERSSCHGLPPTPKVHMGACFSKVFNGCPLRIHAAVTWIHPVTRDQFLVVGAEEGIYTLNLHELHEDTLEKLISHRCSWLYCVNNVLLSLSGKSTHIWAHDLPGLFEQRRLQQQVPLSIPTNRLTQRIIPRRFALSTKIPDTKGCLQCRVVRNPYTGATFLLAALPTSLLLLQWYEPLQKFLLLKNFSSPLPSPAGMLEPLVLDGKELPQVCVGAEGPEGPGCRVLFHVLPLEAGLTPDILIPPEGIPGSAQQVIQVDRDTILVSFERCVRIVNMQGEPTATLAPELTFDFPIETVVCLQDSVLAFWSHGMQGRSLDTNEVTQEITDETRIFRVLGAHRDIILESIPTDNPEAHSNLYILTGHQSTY"}
{"Structure (SMILES)": "N#CCCc1ccc2c(c1)-c1[nH]c3ccc([N+](=O)[O-])cc3c1CC(=O)N2", "test": "cell-free assay", "setting": "0.5 µM", "quantity": "remaining signal", "result": "14%"}
{"Structure (SMILES)": "CNC(=O)c1cc(Oc2ccc(NC(=O)Nc3ccc(Cl)c(C(F)(F)F)c3)cc2)ccn1", "test": "enzyme activity, inhibitor", "setting": "10 µM", "quantity": "inhibition", "result": "46%"}
{"Structure (SMILES)": "Nc1ncnc2occ(-c3ccc(NC(=O)Nc4cc(C(F)(F)F)ccc4F)cc3)c12", "test": "cell-free assay, inhibitor", "setting": "20 µM", "quantity": "remaining signal", "result": "0%"}
{"Structure (SMILES)": "FC(F)(F)Oc1cccc(-c2cnc3ccc(-c4ccncc4)nn23)c1", "test": "enzyme activity, inhibitor, radiometric", "setting": "5 µM", "quantity": "activity vs control", "result": "33%"}
{"Structure (SMILES)": "Cc1c(NC(=O)c2cc(C(N)=O)nc3cc(F)ccc23)c(C(F)(F)F)nn1Cc1ccc(C#N)cc1", "test": "cell-free assay, competition with immobilised ligand", "setting": "1 µM", "quantity": "remaining binding", "result": "88%"}
{"Structure (SMILES)": "O=C1NC(=O)c2cc(Nc3ccc(F)cc3)c(Nc3ccc(F)cc3)cc21", "test": "cell-free assay", "setting": "0.5 µM", "quantity": "remaining signal", "result": "98.2%"}
{"Structure (SMILES)": "C[C@H](c1ccnc(Nc2nc3ccc(-c4cc(N(C)C)ncn4)cc3[nH]2)c1)N1CCN(C(=O)CC(F)(F)F)CC1", "test": "cell-free assay, competition with immobilised ligand", "setting": "0.1 µM", "quantity": "remaining binding", "result": "100%"}
{"Structure (SMILES)": "COc1cc(Nc2cnc(C#N)c(O[C@H](C)CN(C)C)n2)ncc1-c1cnn(C)c1", "test": "enzyme activity, inhibitor, radiometric", "setting": "1 µM", "quantity": "remaining activity", "result": "102%"}
{"Structure (SMILES)": "COc1cc(/C=C/C(=O)CC(=O)/C=C/c2ccc(O)c(OC)c2)ccc1O", "test": "enzyme activity, inhibitor", "setting": "1 µM", "quantity": "activity vs control", "result": "103%"}
{"Structure (SMILES)": "C[C@@H](c1cccc(C#N)c1)n1cc(Cl)cc(C(N)=O)c1=N", "test": "cell-free assay, competition with immobilised ligand", "setting": "1 µM", "quantity": "remaining binding", "result": "90%"}
{"Structure (SMILES)": "Cc1cc(NC(=O)c2cccc3cc(-c4cccc5[nH]nc(N)c45)ccc23)ccc1F", "test": "enzyme activity, inhibitor", "setting": "0.1 µM", "quantity": "activity vs control", "result": "88%"}
{"Structure (SMILES)": "CC(=O)N1CCC(c2ccc(C(=O)NC(=N)N)cc2C(F)(F)F)CC1", "test": "cell-free assay, competition with immobilised ligand", "setting": "1 µM", "quantity": "remaining binding", "result": "100%"}
{"Structure (SMILES)": "COc1cc2ncnc(Nc3ccc(Oc4ccccc4)cc3C)c2cc1OC", "test": "enzyme activity, inhibitor", "setting": "1 µM", "quantity": "inhibition", "result": "2%"}
{"Structure (SMILES)": "CC/C(=N\\NC(=O)NCc1cccc(O)c1)c1ccc(O)c(C)c1O", "test": "enzyme activity, inhibitor", "setting": "0.1 µM", "quantity": "inhibition", "result": "1.4%"}
{"Structure (SMILES)": "Cc1ccc(C(=O)Nc2ccc(CN3CCN(C)CC3)c(C(F)(F)F)c2)cc1C#Cc1cnc2cccnn12", "test": "enzyme activity, inhibitor", "setting": "23.5 nM", "quantity": "remaining activity", "result": "4.9%"}
{"Structure (SMILES)": "Oc1cccc(-c2nc(N3CCOCC3)c3oc4ncccc4c3n2)c1", "test": "enzyme activity, inhibitor", "setting": "10 µM", "quantity": "remaining activity", "result": "91%"}
{"Structure (SMILES)": "CC(C)(C)c1nc2c(s1)c1nc(N)ncc1c1ccc(NS(=O)(=O)c3c(F)cccc3F)c(F)c12", "test": "enzyme activity, inhibitor, radiometric", "setting": "1 µM", "quantity": "remaining activity", "result": "114%"}
{"Structure (SMILES)": "O=C1Nc2ccc(Cl)cc2C1=Cc1cc(Cl)c(O)c(Cl)c1", "test": "cell-free assay", "setting": "0.5 µM", "quantity": "remaining signal", "result": "62.6%"}
{"Structure (SMILES)": "COc1cc(Cl)c(C(=O)N[C@@H](CN[C@H]2CC[C@@H](N)CC2)Cc2ccc(C#N)cc2)cc1-c1ccc(CN[C@H](C)c2ccc(C)cc2)o1", "test": "enzyme activity, inhibitor", "setting": "1 µM", "quantity": "remaining activity", "result": "94%"}
{"Structure (SMILES)": "Cc1cc(NC(=O)c2cccc(S(F)(F)(F)(F)F)c2)cc(-n2ccn3nc(-c4cccnc4)cc23)c1", "test": "cell-free assay, competition with immobilised ligand", "setting": "1 µM", "quantity": "remaining binding", "result": "100%"}
{"Structure (SMILES)": "Cc1cnc(NC2CCOCC2)nc1-n1cnc(C(=O)NC(CN)c2cc(F)cc(Cl)c2)c1 (centres unmarked)", "test": "enzyme activity, inhibitor, radiometric", "setting": "1 µM", "quantity": "remaining activity", "result": "100%"}
{"Structure (SMILES)": "Cc1nc(N2CC[C@@H](O)C2)ncc1-c1cc(C(F)(F)F)cc2[nH]ncc12", "test": "binding, competition with immobilised ligand", "setting": "1 µM", "quantity": "remaining binding", "result": "76%"}
{"Structure (SMILES)": "Cc1ccc(Nc2nccc(N(C)c3ccc4c(C)n(C)nc4c3)n2)cc1S(N)(=O)=O", "test": "enzyme activity, inhibitor", "setting": "0.3 µM", "quantity": "inhibition", "result": "16%"}
{"Structure (SMILES)": "Cc1sc(C(=O)NC2COC2)cc1-n1cc(NC(=O)Nc2c(F)cccc2Cl)cn1", "test": "enzyme activity, inhibitor", "setting": "10 µM", "quantity": "remaining activity", "result": "90.2%"}
{"Structure (SMILES)": "CCN(CC)CCNC(=O)c1c(C)[nH]c(/C=C2\\C(=O)Nc3ccc(F)cc32)c1C", "test": "enzyme activity, inhibitor", "setting": "10 µM", "quantity": "inhibition", "result": "92%"}
{"Structure (SMILES)": "O=C1NC(c2ccccn2)Sc2ccccc21 (centres unmarked)", "test": "cell-free assay, competition with immobilised ligand", "setting": "1 µM", "quantity": "remaining binding", "result": "83%"}
